Assay results published in ChEMBL document CHEMBL1137007, “Synthesis of 4-substituted pyrido[2,3-d]pyrimidin-4(1H)-one as analgesic and anti-inflammatory agents” (Bioorg Med Chem Lett, 2009).

How the values were obtained:
Rattus norvegicus [1] = assay: Antiinflammatory activity in rat assessed as inhibition of carrageenan-induced paw oedema at 10 mg/kg, po after 30 mins; type: functional; parameters: scale not given: the % may be the effect or the level left
How it was run: (§1)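 Rats, six per group, were dosed orally (10 or 20 mg/kg, suspension in 1% carboxymethyl cellulose) before carrageenan paw injection. Paw volume was read by mercury-displacement plethysmography just before and 30 min, 1, 2 and 3 h after carrageenan. %inhibition = 100[1 − (a − x)/(b − y)], with the test group's pre/post volumes set against the vehicle control group's. Reported as mean ± SEM (n = 6) with ANOVA.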

Rattus norvegicus [2] = assay: Antiinflammatory activity in rat assessed as inhibition of carrageenan-induced paw oedema at 20 mg/kg, po after 30 mins; type: functional; parameters: scale not given: the % may be the effect or the level left; how it was run: as §1
Rattus norvegicus [3] = assay: Antiinflammatory activity in rat assessed as inhibition of carrageenan-induced paw oedema at 10 mg/kg, po after 1 hr; type: functional; parameters: scale not given: the % may be the effect or the level left; how it was run: as §1
Rattus norvegicus [4] = assay: Antiinflammatory activity in rat assessed as inhibition of carrageenan-induced paw oedema at 20 mg/kg, po after 1 hr; type: functional; parameters: scale not given: the % may be the effect or the level left; how it was run: as §1
Rattus norvegicus [5] = assay: Antiinflammatory activity in rat assessed as inhibition of carrageenan-induced paw oedema at 10 mg/kg, po after 2 hrs; type: functional; parameters: scale not given: the % may be the effect or the level left; how it was run: as §1
Rattus norvegicus [6] = assay: Antiinflammatory activity in rat assessed as inhibition of carrageenan-induced paw oedema at 20 mg/kg, po after 2 hrs; type: functional; parameters: scale not given: the % may be the effect or the level left; how it was run: as §1
Rattus norvegicus [7] = assay: Antiinflammatory activity in rat assessed as inhibition of carrageenan-induced paw oedema at 10 mg/kg, po after 3 hrs; type: functional; parameters: scale not given: the % may be the effect or the level left; how it was run: as §1
Rattus norvegicus [8] = assay: Antiinflammatory activity in rat assessed as inhibition of carrageenan-induced paw oedema at 20 mg/kg, po after 3 hrs; type: functional; parameters: scale not given: the % may be the effect or the level left; how it was run: as §1
Rattus norvegicus [9] = assay: Toxicity in Wistar albino rat assessed as ulcer index at 20 mg/kg, ip administered once daily for 3 days; type: organism-based; parameters: dose 20 mg/kg, route intraperitoneal; settings: in vivo, 72 h
How it was run: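 Wistar albino rats of either sex (150–200 g), six per group, housed at 25 °C, 45–55% RH, 12-h light/dark cycle and acclimatized one week. Dosing was intraperitoneal as a suspension in 10% v/v Tween-80, with a vehicle-only control group. Animals were fasted 36 h, then pylorus-ligated (Shay method) on day 4 and sacrificed 4 h later for ulcer index. Values are mean ± SEM (n = 6), analysed by one-way ANOVA.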

Mus musculus [10] = assay: Analgesic activity in Wister albino mice at 10 mg/kg, po after 1 hr by tail-flick test
Mus musculus [11] = assay: Analgesic activity in Wister albino mice at 20 mg/kg, po after 1 hr by tail-flick test
Mus musculus [12] = assay: Analgesic activity in Wister albino mice at 10 mg/kg, po after 2 hrs by tail-flick test
Mus musculus [13] = assay: Analgesic activity in Wister albino mice at 20 mg/kg, po after 2 hrs by tail-flick test
Mus musculus [14] = assay: Analgesic activity in Wister albino mice at 10 mg/kg, po after 3 hrs by tail-flick test
Mus musculus [15] = assay: Analgesic activity in Wister albino mice at 20 mg/kg, po after 3 hrs by tail-flick test
Mus musculus [16] = assay: Analgesic activity in Wister albino mice at 10 mg/kg, po after 30 mins by tail-flick test
Mus musculus [17] = assay: Analgesic activity in Wister albino mice at 20 mg/kg, po after 30 mins by tail-flick test

SMILES | Activity (Rattus norvegicus [1]) [%] | Activity (Rattus norvegicus [2]) [%] | Activity (Rattus norvegicus [3]) [%] | Activity (Rattus norvegicus [4]) [%] | Activity (Rattus norvegicus [5]) [%] | Activity (Rattus norvegicus [6]) [%] | Activity (Rattus norvegicus [7]) [%] | Activity (Rattus norvegicus [8]) [%] | UI (Rattus norvegicus [9]) | Activity (Mus musculus [10]) [%] | Activity (Mus musculus [11]) [%] | Activity (Mus musculus [12]) [%] | Activity (Mus musculus [13]) [%] | Activity (Mus musculus [14]) [%] | Activity (Mus musculus [15]) [%] | Activity (Mus musculus [16]) [%] | Activity (Mus musculus [17]) [%]
O=C([O-])Cc1ccccc1Nc1c(Cl)cccc1Cl.[Na+] [DICLOFENAC SODIUM] | 32 | 45 | 38 | 52 | 39 | 60 | 33 | 42 | 1.65 | 43 | 55 | 45 | 62 | 33 | 39 | 37 | 46
Nc1nc(=S)[nH]c2nc3[nH]c(=S)[nH]c(=O)c3c(-c3ccc(N4CCOCC4)cc3)c12 | 33 | 39 | 40 | 46 | 43 | 49 | 29 | 38 | 0.67 | 45 | 49 | 49 | 55 | 33 | 46 | 42 | 48
N=c1sc(=S)[nH]c2nc3[nH]c(=S)[nH]c(=O)c3c(-c3ccc(N4CCCCC4)cc3)c12 | 33 | 37 | 38 | 40 | 39 | 46 | 25 | 33 | 0.73 | 42 | 53 | 48 | 56 | 34 | 39 | 38 | 51
N=c1sc(=S)[nH]c2nc3[nH]c(=S)[nH]c(=O)c3c(-c3ccc(N4CCOCC4)cc3)c12 | 25 | 30 | 28 | 34 | 31 | 42 | 21 | 30 | 0.89 | 41 | 53 | 44 | 56 | 32 | 44 | 39 | 49
Cc1nc2nc3[nH]c(=S)[nH]c(=O)c3c(-c3ccc(N4CCCCC4)cc3)c2c(=O)[nH]1 | 29 | 36 | 33 | 39 | 34 | 41 | 26 | 34 | 0.9 | 43 | 56 | 48 | 56 | 35 | 42 | 37 | 48
CN1CCN(c2ccc(-c3c4c(=O)[nH]c(=S)[nH]c4nc4[nH]c(=S)sc(=N)c34)cc2)CC1 | 31 | 39 | 32 | 40 | 37 | 46 | 22 | 31 | 0.85 | 35 | 46 | 38 | 49 | 29 | 38 | 32 | 42
Nc1ncnc2nc3[nH]c(=S)[nH]c(=O)c3c(-c3ccc(N4CCCCC4)cc3)c12 | 33 | 42 | 39 | 45 | 40 | 48 | 32 | 39 | 0.58 | 49 | 57 | 52 | 59 | 32 | 38 | 41 | 55
N#Cc1c(N)nc2[nH]c(=S)[nH]c(=O)c2c1-c1ccc(N2CCOCC2)cc1 | 41 | 50 | 48 | 61 | 50 | 63 | 36 | 47 | 0.54 | 47 | 63 | 53 | 66 | 31 | 43 | 45 | 59
